Assay results from ChEMBL document CHEMBL4350999, “Enhanced tumor retention of NTSR1-targeted agents by employing a hydrophilic cysteine cathepsin inhibitor” (Eur J Med Chem, 2019).
The source made the active and inactive calls. No cut-off for these calls is given here.

Experiments:
Cathepsin B [1] = biological target: T1, Cathepsin B (Homo sapiens, UniProt P07858); experiment: Inhibition of human liver cathepsin B assessed as pseudo Michaelis-Menten constant at 10 nM using varying levels of Z-Arg-Arg-AMC as substrate measured every 5 mins for 1 hr by fluorescence assay
[2] = Drug localization in endolysosomal compartment of human HT-29 cells assessed as decrease in co-localization efficiency at 5 uM incubated for 2 hrs and measured over 24 hrs using natEu labelled compound by lysotracker green staining based confocal microscopic analysis relative to control; type: ADME, subcellular; conditions: ht-29, 5 µM
Outline: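 HT-29 cells (1.25 × 10^5/well) loaded with natEu conjugate (5 μM), washed, then chased in fresh medium up to 24 h. Lysotracker Green (100 nM) applied 2 h before each read; cells fixed and imaged confocally at 405/488 nm. Per-cell mean fluorescence and Lysotracker co-localization quantified.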

Cathepsin B [3] = biological target: T1, Cathepsin B; experiment: Binding affinity to cathepsin B in human HT-29 cells assessed as intracellular adduct formation at 0.74 MBq incubated for 4 hrs in presence of DOTA-beta-ala-[N-alpha-Me8, Dmt11, Tle12] NT6-13 using 177Lu labelled compound by SDS-PAGE analysis; type: cell-based; design: dose or concentration left out as unconfirmed
Outline: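 HT-29 cells (1 × 10^6/well) incubated 4 h at 37 °C with 177Lu conjugate (20 μCi, 0.74 MBq) in 1 mL medium, with or without E-64 (10 μM) or NTSR1 peptide N1 (20 μM). Cells washed and refed; at set times cells pooled, RIPA-lysed with protease inhibitor. Lysates heated 85 °C 2 min, run on 16% tris-glycine SDS-PAGE, and phosphor autoradiography taken after 72 h exposure.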

[4] = Drug uptake in large intestine of SCID mouse xenografted with human HT-29 cells using 177Lu labelled compound at 0.37 MBq/mouse, iv co-treated with D-lysine at 40 mg/kg measured at 24 hrs by gamma counter analysis; type: ADME, organism-based; conditions: in vivo
Outline: (§1)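 Female SCID mice bore s.c. HT-29 xenografts (5 × 10^6 cells in Matrigel, about 80 mm3). D-lysine 40 mg/kg was co-injected i.v. with 10 μCi (0.37 MBq) of purified 177Lu-conjugate. Tissues were harvested at 24 h, weighed and gamma-counted, reported as %ID/g; mean ± SD, n = 5.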

[5] = Drug uptake in spleen of SCID mouse xenografted with human HT-29 cells using 177Lu labelled compound at 0.37 MBq/mouse, iv co-treated with D-lysine at 40 mg/kg measured at 24 hrs by gamma counter analysis; type: ADME, organism-based; conditions: in vivo
Outline: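 HT-29 s.c. xenografts in female SCID mice. 177Lu conjugate given i.v. by tail vein at 10 μCi (0.37 MBq)/mouse, co-injected with D-lysine 40 mg/kg. Tissues were taken at 24 h, weighed and gamma counted. Uptake expressed as %ID/g (n = 5, mean ± SD); tumor-to-tissue ratios derived from these values.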

Cathepsin B [6] = biological target: T1, Cathepsin B; experiment: Inhibition of human liver cathepsin B assessed as inhibition constant using Z-Arg-Arg-AMC as substrate measured every 5 mins for 1 hr by fluorescence assay
[7] = Drug uptake in kidney of SCID mouse xenografted with human HT-29 cells pretreated for 1 hr with colchicine at 1 mg/kg, ip followed by 177Lu labelled compound at 0.37 MBq/mouse, iv measured at 24 hrs by gamma counter analysis; type: ADME, organism-based; conditions: in vivo
Outline: (§2)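 HT-29 flank xenografts in female SCID mice (5 × 10^6 cells in Matrigel, about 80 mm3). Colchicine 1 mg/kg was given i.p. before a tail-vein injection of 10 μCi (0.37 MBq) of purified 177Lu-conjugate. Tissues were taken at 24 h, weighed and gamma-counted as %ID/g; mean ± SD, n = 5.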

[8] = Drug retention in kidney lysates of mouse xenografted with human HT-29 cells assessed as macromolecule associated radioactivity at 29.6 MBq co-treated with D-lysine measured after 72 hrs using 177Lu labelled compound by gamma conter analysis relative to control; type: ADME, tissue-based; conditions: in vivo
[9] = Drug uptake in heart of SCID mouse xenografted with human HT-29 cells using 177Lu labelled compound at 0.37 MBq/mouse, iv co-treated with D-lysine at 40 mg/kg measured at 24 hrs by gamma counter analysis; type: ADME, organism-based; conditions: in vivo; outline: as §1
[10] = Ratio of drug uptake in SCID mouse xenograted with human HT-29 cells assessed as tumour retention to drug uptake in muscle of SCID mouse xenografted with human HT-29 cells cotreated with D-lysine at 40 mg/kg measured after 24 hrs using 177Lu labelled compound; type: ADME, organism-based, Tumor/Muscle; conditions: in vivo
[11] = Drug uptake in liver of SCID mouse xenografted with human HT-29 cells pretreated for 1 hr with colchicine at 1 mg/kg, ip followed by 177Lu labelled compound at 0.37 MBq/mouse, iv measured at 24 hrs by gamma counter analysis; type: ADME, organism-based; conditions: in vivo; outline: as §2
[12] = Drug retention in tumor lysates of mouse xenografted with human HT-29 cells assessed as macromolecule associated radioactivity at 29.6 MBq measured after 72 hrs using 177Lu labelled compound by gamma counter analysis relative to control; type: ADME, tissue-based, Neoplasm; conditions: in vivo
Outline: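 HT-29 xenograft mice given 800 μCi (29.6 MBq) 177Lu conjugate i.v. and killed at 72 h. Tumor, liver and kidney homogenized in RIPA with protease inhibitor and supernatants run on SDS-PAGE autoradiography. Other supernatant aliquots filtered through 10 kDa MWCO devices to give the % macromolecule-associated radioactivity; n = 3.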

[13] = Drug uptake in pancreas of SCID mouse xenografted with human HT-29 cells using 177Lu labelled compound at 0.37 MBq/mouse, iv co-treated with D-lysine at 40 mg/kg measured at 24 hrs by gamma counter analysis; type: ADME, organism-based; conditions: in vivo; outline: as §1
Procathepsin L = Procathepsin L (Homo sapiens, UniProt P07711); experiment: Binding affinity to human liver cathepsin L assessed as protein-conjugate adduct formation at 0.74 MBq incubated for 30 mins in presence of DOTA-beta-ala-[N-alpha-Me8, Dmt11, Tle12] NT6-13 using 177Lu labelled compound by SDS-PAGE analysis; conditions: 0.74 M
Outline: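 Purified human liver CatB or CatL (3 nM) in 50 mM sodium acetate/1 mM EDTA pH 5.0 incubated 30 min with 177Lu conjugate (500,000 cpm) in Tris/MgCl2/DTT buffer pH 5.5, alone or with E-64 (10 μM) or N1 (20 μM). Mixtures heated 85 °C 2 min, run on 16% tris-glycine gel at 110 V for 90 min, and read by phosphor autoradiography.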

[14] = Drug uptake in liver of SCID mouse xenografted with human HT-29 cells using 177Lu labelled compound at 0.37 MBq/mouse, iv co-treated with D-lysine at 40 mg/kg measured at 24 hrs by gamma counter analysis; type: ADME, organism-based; conditions: in vivo; outline: as §1
[15] = Ratio of drug uptake in SCID mouse xenograted with human HT-29 cells assessed as tumour retention to drug uptake in large intestine of SCID mouse xenografted with human HT-29 cells cotreated with D-lysine at 40 mg/kg measured after 24 hrs using 177Lu labelled compound; type: ADME, organism-based, Tumor/Large intestine; conditions: in vivo
Outline: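 Female SCID mice (5 weeks old) carried subcutaneous flank HT-29 xenografts (5 × 10^6 cells in Matrigel), used at about 80 mm3. They received 10 μCi (0.37 MBq) of purified 177Lu-labelled conjugate i.v. by tail vein, with D-lysine 40 mg/kg co-injected. At 24 h p.i., tissues were excised, weighed and gamma-counted, and %ID/g and tumour-to-tissue ratios were calculated (n = 5).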

Procathepsin L, sequence (P07711 114-333 limits assumed): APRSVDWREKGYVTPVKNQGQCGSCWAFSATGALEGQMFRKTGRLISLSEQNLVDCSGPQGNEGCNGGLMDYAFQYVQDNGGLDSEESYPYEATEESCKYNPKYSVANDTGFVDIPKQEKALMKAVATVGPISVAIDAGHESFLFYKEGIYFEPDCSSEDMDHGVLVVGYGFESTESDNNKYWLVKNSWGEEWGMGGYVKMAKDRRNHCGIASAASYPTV

K (Cathepsin B [1]) [µM] | Drug uptake [2] [%] | Activity (Cathepsin B [3]) | Drug uptake [4] [% ID/g] | Drug uptake [5] [% ID/g] | Ki (Cathepsin B [6]) [nM] | Drug uptake [7] [% ID/g] | Drug uptake [8] [%] | Drug uptake [9] [% ID/g] | Ratio [10] | Drug uptake [11] [% ID/g] | Drug uptake [12] [%] | Drug uptake [13] [% ID/g] | Activity (Procathepsin L) | Drug uptake [14] [% ID/g] | Ratio [15] | Compound
182 | 20 | – | – | – | – | – | – | – | – | – | – | – | – | – | – | Cc1cc(O)cc(C)c1C[C@H](NC(=O)[C@@H]1CCCN1C(=O)[C@H](CCCNC(=N)N)NC(=O)[C@H](CCCNC(=N)N)N(C)C(=O)[C@@H]1CCCN1C(=O)[C@H](CCCCN)NC(=O)[C@@H](CO)NC(=O)[C@@H](CO)NC(=O)[C@@H](CO)NC(=O)[C@H](Cc1cn(CCNC(=O)[C@H](CCCNC(=N)N)NC(=O)[C@H](CC(C)C)NC(=O)CCC(=O)O)nn1)NC(=O)CN1CCN(CC(=O)O)CCN(CC(=O)O)CCN(CC(=O)O)CC1)C(=O)N[C@H](C(=O)N[C@@H](CC(C)C)C(=O)O)C(C)(C)C
– | – | inactive | 0.8 | 1.1 | 110 | 26 | 80 | 0.14 | 250 | 1.4 | 80 | 0.14 | Active | 0.65 | 8 | Cc1cc(O)cc(C)c1C[C@H](NC(=O)[C@@H]1CCCN1C(=O)[C@H](CCCNC(=N)N)NC(=O)[C@H](CCCNC(=N)N)N(C)C(=O)[C@@H]1CCCN1C(=O)[C@H](CCCCN)NC(=O)[C@@H](CO)NC(=O)[C@@H](CO)NC(=O)[C@@H](CO)NC(=O)[C@H](Cc1cn(CCNC(=O)[C@H](CCCNC(=N)N)NC(=O)[C@H](CC(C)C)NC(=O)C2OC2C(=O)O)nn1)NC(=O)CN1CCN(CC(=O)O)CCN(CC(=O)O)CCN(CC(=O)O)CC1)C(=O)N[C@H](C(=O)N[C@@H](CC(C)C)C(=O)O)C(C)(C)C (stereo partly specified)
